# A selection: hits, their analogues and other compounds. The true share with any hit is near 4.9%.
# HSF1 activator – increases HSF-1 driven luciferase reporter signal | activation, % at 9 µM | hit rate 1.7% among 300,000 | NIH3T3-HGL HSF-1 luciferase reporter, MG132, 8 h; 100% = twice DMSO control signal;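 active = mean replicate activation of at least 50% with a set share of replicates each reaching 50%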;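 note: 0% = median of the neutral control wells and 100% = twice that signal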
# Hep lipid drop – hepatic lipid droplet formation modulation; AML12 mouse hepatocytes, oleate lipid droplets, BODIPY imaging; inhibition, % at 6.5 µM; hit rate 0.4% among 240,000; AID 1656;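 active = lipid droplet intensity inhibited by at least 50%, with more than 500 cells counted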
#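 Test system: AML12 hepatocytes (mouse); reagent: oleate loading, 100 µM; dosing: one dose, 6.5 µM compound; incubation: overnight exposure; signal: fluorescence imaging, 20x objective, two fields per well; read-out basis: % inhibition of corrected integrated BODIPY droplet signal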
# CHT inh – inhibits the human high affinity choline transporter; AID 488975; B-score at 10 µM; Q9GZV3; CHT-expressing cells, membrane potential dye, choline response; hits give low values; hit rate 0.86% among 310,000;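 active = B-score over 3 SD under the library average, and starting fluorescence ratio not unusually high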;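 note: choline stimulus applied at its EC90 after an EC20 pre-addition; B-score computed on integrated fluorescence ratio after choline addition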
# Target sequence (Q9GZV3 whole entry, looked up): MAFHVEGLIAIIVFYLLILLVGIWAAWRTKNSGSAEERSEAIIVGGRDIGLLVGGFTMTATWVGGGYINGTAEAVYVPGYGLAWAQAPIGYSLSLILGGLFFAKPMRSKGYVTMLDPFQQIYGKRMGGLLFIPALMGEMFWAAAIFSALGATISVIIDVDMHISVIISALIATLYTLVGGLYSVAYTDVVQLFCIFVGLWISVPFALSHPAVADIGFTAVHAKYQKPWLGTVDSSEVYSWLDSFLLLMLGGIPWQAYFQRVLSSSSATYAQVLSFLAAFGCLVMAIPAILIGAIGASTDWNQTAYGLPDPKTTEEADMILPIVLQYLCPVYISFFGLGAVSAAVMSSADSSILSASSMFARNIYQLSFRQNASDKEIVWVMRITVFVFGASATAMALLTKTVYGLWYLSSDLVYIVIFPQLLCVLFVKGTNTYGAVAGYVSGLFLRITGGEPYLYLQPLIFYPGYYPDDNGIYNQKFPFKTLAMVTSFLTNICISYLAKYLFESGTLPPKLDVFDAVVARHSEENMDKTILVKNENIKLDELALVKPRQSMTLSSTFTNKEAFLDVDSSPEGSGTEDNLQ
# CHT PAM – human CHT allosteric activation. CHT-expressing cells, membrane potential dye, choline EC20; hits give high values; LV-AA mutant CHT in HEK293 cells. hit rate 0.49% among 310,000. AID 488977. B-score at 10 µM;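 active = initial fluorescence not abnormally high and integrated response B-score, plate-corrected, over 3 SD above library mean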
# PHOSPHO1 block – blocks human PHOSPHO1 phosphatase activity | Q8TCT1 | recombinant PHOSPHO1, absorbance phosphatase assay | inhibition, % at 13.3 µM | hit rate 1.1% among 290,000; in the data active = inhibition above about 60%
# HSF1 inh – HSF1 inhibition | NIH3T3-HGL HSE-luciferase, MG132-induced, luminescence 8 h; hits give low values | activity change, negative = inhibition, % at 7.5 µM (by protocol) | hit rate 0.77% among 300,000;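 active = more than half of replicate wells show activity change below -50%, luminescence cut by over half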;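 note: luciferase reports HSF-1 transcriptional activity via heat shock element; 0% = median of DMSO wells and -100% = zero luminescence signal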
# CHT inh conf – human CHT inhibition, confirmatory screen; hit rate 70% among 2,400; AID 493221; shares compounds with CHT inh; CHT-expressing cells, choline membrane potential dye; LV-to-AA substituted CHT, HEK293 cells; CHT activity remaining % of control (hits give low values), % at 10 µM;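 active = choline transporter activity left, mean of duplicates at 10 µM, below buffer-only control mean minus 3 SD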;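 note: depolarization triggered by choline at its EC90 following an EC20 pre-addition; 0% = hemicholinium-3 full block and 100% = buffer-only control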
# HEK293 CHT ctr – activity in parental HEK293 cells lacking CHT; membrane potential dye, choline response; active = decrease or increase beyond buffer ±3SD; hit rate 4% among 2,400; membrane potential ratio readout (active if shifted either direction beyond buffer ±3SD; no single direction) at 10 µM; shares compounds with CHT inh; AID 493222;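 note: parental cells lack the transporter so any hit is non-specific; ratio is peak minus trough fluorescence over baseline after EC90 choline challenge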
# * hit, by the source's call; i = inactive; . = no result shown.
SMILES,HSF1 activator,Hep lipid drop,CHT inh,CHT PAM,PHOSPHO1 block,HSF1 inh,CHT inh conf,HEK293 CHT ctr
O=C(c1nn(-c2ccccc2)c(=O)c2ccccc12)N1CCN(c2ccccn2)CC1,1,.,-6*,i,27,-11,i,i
Cc1cc(C)cc(Nc2ccc3nonc3c2[N+](=O)[O-])c1,-9,.,i,i,.,0,.,.
O=C(CCC(=O)c1cccs1)NC(c1ccccc1)c1ccccc1,0,.,i,i,-1,2,.,.
CC1CCC/C(=N/Nc2nc3ccccc3s2)C1 (configuration not stated),-29,18,i,i,13,-22,.,.
O=C(O)CCC(=O)OCC1CCCCC1,-4,-1,i,i,12,-4,.,.
N=c1c2c(n(Cc3ccc([N+](=O)[O-])cc3)c3c1CCC3)CCCC2,-2,9,i,i,-13,-3,.,.
Cc1cc2nnc(SCC(=O)NCC(c3ccccc3)N(C)C)n2c2ccccc12 (configuration not stated),-4,-6,i,i,56,-5,.,.
O=C1CCC([N+](=O)[O-])C(c2cc(Br)ccc2F)N1 (configuration not stated),8,.,i,i,24,-3,.,.
Cc1cccc(N2CCN(C(=O)Cc3c(C(=O)O)[nH]c4ccc(Cl)cc34)CC2)c1C,21,.,-11*,i,-4,1,56%*,i
O=C(Nc1ccc(S(=O)(=O)Nc2cnc3ccccc3n2)cc1)c1ccc(Cl)cc1Cl,12,.,-13*,i,.,3,-9.5%*,i
Cc1ccc2nc(-c3ccc(N4C(=NC(=O)CCC(=O)O)SC5CS(=O)(=O)CC54)cc3)sc2c1 (configuration not stated),8,0,i,i,-14,1,.,.
Cc1cc(SCC(=O)Nc2cccc(S(=O)(=O)NC3=NCCCCC3)c2)c(C)cc1Br,38,-28,-5*,i,8,18,i,i
CC(Oc1ccc(Cl)cc1Cl)C(=O)Nc1ccc(S(=O)(=O)Nc2cnc3ccccc3n2)cc1 (configuration not stated),7,1,-9.9*,i,-25,5,46%*,i
Cc1nn(-c2ccccc2)nc1C(=O)Nc1nnc(C(F)(F)F)s1,-19,2,-12*,i,2,-16,43%*,i
N=c1n(Cc2ccccc2)c2ccccc2n1CC(O)c1ccco1 (configuration not stated),-8,.,i,i,13,3,.,.
CC(C)Cc1csc(NC(=O)c2ccc(Br)cc2)c1C(=O)O,7,10,-10*,i,-1,-1,61%*,i
CCN(Cc1ccccc1)C(=O)CS(=O)(=O)c1ccccc1,-3,10,i,i,-1,-1,.,.
Cc1c(NC(=O)CN2C(=O)NC3(CCC(C)CC3)C2=O)c(=O)n(-c2ccccc2)n1C (configuration not stated),-5,5,i,i,28,-6,.,.
CCOC(=O)c1cnc2c(Cl)cc(Cl)cc2c1NCCOCCO,9,.,-10*,i,1,0,34%*,i
CCOC(=O)N1CCN(C(=O)c2oc3ccc(S(=O)(=O)N4CCCCCC4)cc3c2C)CC1,11,-8,-6.2*,i,-22,19,67%*,i
COc1ccccc1C(=O)NC(C)c1cccc2ccccc12 (configuration not stated),4,-16,-5.7*,i,30,-3,54%*,i
